Data as given in ChEMBL document CHEMBL1132144, “Synthesis of 9-O-substituted derivatives of 9-hydroxy-5, 6-dimethyl-6H-pyrido[4,3-b]carbazole-1-carboxylic acid (2-(dimethylamino)ethyl)amide and their 10- and 11-methyl analogues with improved antitumor activity” (J Med Chem, 1999).
Values joined by “and” are separate entries in the source; they are usually repeats but may differ in a detail not shown here. Equal entries are not always repeated.

Assays:
B16 = experiment: Inhibition of murine B16 melanoma cell proliferation measured by the MTT assay; format: functional, cell-based; details: Mus musculus
Outline: (§1)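 Murine L1210 leukemia and B16 melanoma cells were grown in RPMI 1640 with 10% fetal calf serum, 2 mM L-glutamine, penicillin/streptomycin and 10 mM HEPES (pH 7.4). Cells were exposed to nine serial drug dilutions in triplicate for about four doubling times (L1210 48 h, B16 96 h), then read by microculture tetrazolium (MTT) assay. IC50 is the concentration halving optical density versus untreated controls, averaged over ≥2 independent experiments.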

L1210 = experiment: Inhibition of murine L1210 leukemia cell proliferation measured by the MTT assay; format: functional, cell-based; details: Mus musculus; outline: as §1
Mus musculus [1] = experiment: Long-term survivors among 6 mice infected with P388 leukemia, scored on day 60 at 80 mg/kg dose; format: functional
Outline: (§2)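 B6D2F1 mice in groups of 6–7 were inoculated ip on day 0 with 10^6 P388 cells. Dihydrochloride salts were dissolved in water and given iv on day 1 or on days 1, 5 and 9. Doses ranged from a low nontoxic dose to a toxic one. Long-term survivors were counted at day 60.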

Mus musculus [2] = experiment: Percent median survival time of mice intraperitoneally injected with P388 leukemia was determined from tested at 80 mg/kg at day1,5,9 dose to that of control; format: functional; details: route intraperitoneal
Outline: (§3)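 P388 leukemia in B6D2F1 mice (groups of 6–7), 10^6 cells inoculated ip on day 0. Dihydrochloride salts were dissolved in water and given iv on day 1 or on days 1, 5, 9. Three doses were tested, then five if active. %T/C = median survival treated/control × 100, reported at the optimal dose (no toxic death, weight loss <20%), from one or two representative experiments.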

Mus musculus [3] = experiment: Percent median survival time of mice intraperitoneally injected with P388 leukemia was determined from tested at 160 mg/kg at day1 dose to that of control; format: functional; outline: as §3
Mus musculus [4] = experiment: Long-term survivors among 6 mice infected with P388 leukemia, scored on day 60 at 160 mg/kg dose; format: functional; outline: as §2
Mus musculus [5] = experiment: Percent median survival time of mice injected with B16 melanoma, at a intraperitoneal compound dose of 20 mg/kg
Mus musculus [6] = experiment: Long-term survivors among 6 mice infected with P388 leukemia, scored on day 90 at 20 mg/kg dose; format: functional
Mus musculus [7] = experiment: Long-term survivors among 6 mice infected with P388 leukemia, scored on day 60 at 40 mg/kg dose; format: functional; outline: as §2
Mus musculus [8] = experiment: Percent median survival time of mice intraperitoneally injected with P388 leukemia was determined from tested at 40 mg/kg at day1,5,9 dose to that of control; format: functional; details: route intraperitoneal; outline: as §3
Mus musculus [9] = experiment: Long-term survivors among 7 mice infected with P388 leukemia, scored on day 90 at 10 mg/kg dose; format: functional
Mus musculus [10] = experiment: Percent median survival time of mice injected with B16 melanoma, at a intraperitoneal compound dose of 10 mg/kg
Mus musculus [11] = experiment: Long-term survivors among 7 mice infected with B16 melanoma, scored on day 90 at 20 mg/kg dose on day 1; format: functional
Mus musculus [12] = experiment: Long-term survivors among 7 mice infected with P388 leukemia, scored on day 60 at 20 mg/kg dose on day 1; format: functional
Outline: (§4)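 B6D2F1 mice in groups of 6–7 received 10^6 P388 cells ip on day 0. Dihydrochloride salts dissolved in water were injected iv on day 1 or on days 1, 5 and 9, at three doses and then five. Read-outs were % T/C (median survival treated/control × 100) and long-term survivors on day 60, both at the optimal dose (no toxic death, weight loss <20%).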

Mus musculus [13] = experiment: Percent median survival time of mice injected with P388 leukemia, at a subcutaneous compound dose of 10 mg/kg; format: functional
Mus musculus [14] = experiment: Percent median survival time of mice injected with P388 leukemia, at a subcutaneous compound dose of 20 mg/kg; format: functional
Mus musculus [15] = experiment: Percent median survival time of mice injected with B16 melanoma, at a intraperitoneal compound dose of 5 mg/kg
Mus musculus [16] = experiment: Long-term survivors among 7 mice infected with B16 melanoma, scored on day 90 at 10 mg/kg dose on day 1; format: functional
Mus musculus [17] = experiment: Long-term survivors among 7 mice infected with P388 leukemia, scored on day 60 at 10 mg/kg dose on day 1; format: functional; outline: as §4
Mus musculus [18] = experiment: Percent median survival time of mice injected with P388 leukemia, at a intravenous compound dose of 5 mg/kg
Mus musculus [19] = experiment: Percent median survival time of mice injected with B16 melanoma, at a intraperitoneal compound dose of 40 mg/kg
Mus musculus [20] = experiment: Long-term survivors among 7 mice infected with B16 melanoma, scored on day 90 at 160 mg/kg dose on day 1; format: functional
Mus musculus [21] = experiment: Long-term survivors among 7 mice infected with P388 leukemia, scored on day 60 at 160 mg/kg dose on day 1; format: functional; outline: as §4
Mus musculus [22] = experiment: Percent median survival time of mice injected with P388 leukemia, at a subcutaneous compound dose of 160 mg/kg; format: functional
Mus musculus [23] = experiment: Percent median survival time of mice injected with P388 leukemia, at a intravenous compound dose of 80 mg/kg
Mus musculus [24] = experiment: Long-term survivors among 7 mice infected with B16 melanoma, scored on day 90 at 40 mg/kg dose on day 1; format: functional
Mus musculus [25] = experiment: Long-term survivors among 7 mice infected with P388 leukemia, scored on day 60 at 40 mg/kg dose on day 1; format: functional; outline: as §4
Mus musculus [26] = experiment: Percent median survival time of mice injected with P388 leukemia, at a intravenous compound dose of 40 mg/kg

Cc1c2ccnc(C(=O)NCCN(C)C)c2cc2c3cc(OC(=O)N4CCN(C)CC4)ccc3n(C)c12
IC50 (B16): 2470 nM | IC50 (L1210): 1300 nM | LTS (Mus musculus [1]): 0 | T/C (Mus musculus [2]): 134% | T/C (Mus musculus [3]): 146% | LTS (Mus musculus [4]): 0 | T/C (Mus musculus [5]): 159%

Cc1c2ccnc(C(=O)NCCN(C)C)c2cc2c3cc(OS(C)(=O)=O)ccc3n(C)c12
IC50 (B16): 782 nM | IC50 (L1210): 868 nM | LTS (Mus musculus [6]): 0 | LTS (Mus musculus [7]): 0 | T/C (Mus musculus [3]): 96% | T/C (Mus musculus [8]): 106% | LTS (Mus musculus [4]): 0 | T/C (Mus musculus [5]): 142%

Cc1c2ccnc(C(=O)NCCN(C)C)c2cc2c3cc(OP(=O)(O)O)ccc3n(C)c12
IC50 (B16): 4.1 nM | IC50 (L1210): 50.5 nM | LTS (Mus musculus [9]): 0 | LTS (Mus musculus [7]): 1 | T/C (Mus musculus [3]): 239% | T/C (Mus musculus [8]): 405% | LTS (Mus musculus [4]): 1 | T/C (Mus musculus [10]): 171%

COC(=O)CCCC(=O)Oc1ccc2c(c1)c1cc3c(C(=O)NCCN(C)C)nccc3c(C)c1n2C
IC50 (B16): 7.1 nM | IC50 (L1210): 5.4 nM | LTS (Mus musculus [11]): 0 | LTS (Mus musculus [12]): 0 | T/C (Mus musculus [13]): 158% | T/C (Mus musculus [14]): 145% | T/C (Mus musculus [15]): 144%

CCCCCCCCCCCCN(C)C(=O)Oc1ccc2c(c1)c1cc3c(C(=O)NCCN(C)C)nccc3c(C)c1n2C
IC50 (B16): 3260 nM | IC50 (L1210): 2870 nM | LTS (Mus musculus [16]): 0 | LTS (Mus musculus [17]): 0 | T/C (Mus musculus [13]): 103% | T/C (Mus musculus [18]): 100% | T/C (Mus musculus [19]): 115%

Cc1c2ccnc(C(=O)NCCN(C)C)c2cc2c3cc(OC(=O)CCCCCCC(=O)O)ccc3n(C)c12
IC50 (B16): 3.1 nM | IC50 (L1210): 53.2 nM | LTS (Mus musculus [20]): 0 | LTS (Mus musculus [21]): 0 | T/C (Mus musculus [22]): 287% | T/C (Mus musculus [23]): >645%

CCOC(=O)CCNC(=O)Oc1ccc2c(c1)c1cc3c(C(=O)NCCN(C)C)nccc3c(C)c1n2C
IC50 (B16): 5.7 nM | IC50 (L1210): 16.4 nM | LTS (Mus musculus [24]): 0 | LTS (Mus musculus [25]): 0 | T/C (Mus musculus [14]): 95% | T/C (Mus musculus [26]): 97% | T/C (Mus musculus [10]): 115%

Cc1c2ccnc(C(=O)NCCN(C)C)c2cc2c3cc(OC(=O)CCCCC4CCSS4)ccc3n(C)c12 (stereo not drawn)
IC50 (B16): 14 nM | IC50 (L1210): 118 nM | LTS (Mus musculus [16]): 0 | LTS (Mus musculus [17]): 0 | T/C (Mus musculus [13]; 10 mg/kg): 118% and 129% | T/C (Mus musculus [15]): 140%

Cc1c2ccnc(C(=O)NCCN(C)C)c2cc2c3cc(OC(=O)CCCCC(=O)OCc4ccccc4)ccc3n(C)c12
IC50 (B16): 58.4 nM | IC50 (L1210): 109 nM | LTS (Mus musculus [11]): 0 | LTS (Mus musculus [12]): 0 | T/C (Mus musculus [13]): 128% | T/C (Mus musculus [14]): 124% | T/C (Mus musculus [19]): 102%
